Numbering of substitutions follows the chain as printed.
Assays:
Conditions in all cases: stereoisomer not certain
[1] = tested on: T1, A0A140T8K4
T1 sequence (whole entry): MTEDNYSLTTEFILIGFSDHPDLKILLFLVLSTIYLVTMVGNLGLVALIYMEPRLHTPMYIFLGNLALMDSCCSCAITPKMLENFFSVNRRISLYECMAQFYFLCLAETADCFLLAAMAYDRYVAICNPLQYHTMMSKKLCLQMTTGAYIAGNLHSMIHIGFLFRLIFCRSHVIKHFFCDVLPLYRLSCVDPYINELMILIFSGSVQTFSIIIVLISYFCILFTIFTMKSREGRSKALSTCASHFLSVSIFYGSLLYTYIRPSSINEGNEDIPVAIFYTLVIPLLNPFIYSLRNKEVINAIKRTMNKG
In short: (§1)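 Assay methods differ from source to source, frequently being transient luciferase assays in mammalian cell lines. For each receptor–molecule pair, the label responsive (active) applies when the original authors judged the measured signal statistically different from baseline, and non-responsive (inactive) applies otherwise.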

[2] = tested on: T2, A0A2J8MY22
T2 sequence (whole entry): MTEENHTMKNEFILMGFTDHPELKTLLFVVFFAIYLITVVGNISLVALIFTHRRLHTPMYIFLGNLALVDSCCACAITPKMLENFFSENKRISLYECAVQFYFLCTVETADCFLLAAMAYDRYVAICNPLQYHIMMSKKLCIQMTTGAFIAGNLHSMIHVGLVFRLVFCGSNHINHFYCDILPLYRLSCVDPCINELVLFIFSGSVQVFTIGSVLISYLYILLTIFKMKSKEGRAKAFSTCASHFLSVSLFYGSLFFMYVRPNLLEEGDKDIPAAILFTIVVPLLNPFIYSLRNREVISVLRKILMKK
In short: as §1

[3] = tested on: T3, A0A2R8ZIW4
T3 sequence (whole entry): T2 sequence (whole entry) with V39I, I280V
In short: as §1

[4] = tested on: T4, A0A3Q7SVK8
T4 sequence (whole entry): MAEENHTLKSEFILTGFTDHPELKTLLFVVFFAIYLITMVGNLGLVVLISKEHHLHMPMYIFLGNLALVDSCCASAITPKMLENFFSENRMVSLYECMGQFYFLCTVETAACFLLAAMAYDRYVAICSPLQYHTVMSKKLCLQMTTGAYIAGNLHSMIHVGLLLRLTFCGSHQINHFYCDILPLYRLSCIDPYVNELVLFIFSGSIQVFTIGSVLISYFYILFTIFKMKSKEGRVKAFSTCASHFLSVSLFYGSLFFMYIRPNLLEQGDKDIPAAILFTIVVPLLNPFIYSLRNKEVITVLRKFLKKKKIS
In short: as §1

[5] = tested on: T5, A0A6P3DZI2
T5 sequence (whole entry): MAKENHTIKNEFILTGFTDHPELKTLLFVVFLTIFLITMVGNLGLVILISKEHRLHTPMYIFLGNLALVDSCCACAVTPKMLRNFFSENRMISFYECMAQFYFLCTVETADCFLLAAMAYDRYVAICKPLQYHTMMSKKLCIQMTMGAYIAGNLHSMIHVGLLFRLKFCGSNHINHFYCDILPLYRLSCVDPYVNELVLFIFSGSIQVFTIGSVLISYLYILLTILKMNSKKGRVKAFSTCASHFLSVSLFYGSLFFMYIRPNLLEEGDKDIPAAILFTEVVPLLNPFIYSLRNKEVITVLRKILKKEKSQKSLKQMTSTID
In short: as §1

[6] = tested on: T6, A0A6P6H1F7
T6 sequence (whole entry): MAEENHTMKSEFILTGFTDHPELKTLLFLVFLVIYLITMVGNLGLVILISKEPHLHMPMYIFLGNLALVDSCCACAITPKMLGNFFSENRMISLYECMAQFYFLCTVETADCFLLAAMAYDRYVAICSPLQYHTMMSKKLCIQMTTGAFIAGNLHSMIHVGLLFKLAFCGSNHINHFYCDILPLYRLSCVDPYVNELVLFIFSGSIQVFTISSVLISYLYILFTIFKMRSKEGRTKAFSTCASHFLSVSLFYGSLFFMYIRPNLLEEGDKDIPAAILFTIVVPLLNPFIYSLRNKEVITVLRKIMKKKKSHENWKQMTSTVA
In short: as §1

[7] = tested on: T7, A0A140T8K0
T7 sequence (whole entry): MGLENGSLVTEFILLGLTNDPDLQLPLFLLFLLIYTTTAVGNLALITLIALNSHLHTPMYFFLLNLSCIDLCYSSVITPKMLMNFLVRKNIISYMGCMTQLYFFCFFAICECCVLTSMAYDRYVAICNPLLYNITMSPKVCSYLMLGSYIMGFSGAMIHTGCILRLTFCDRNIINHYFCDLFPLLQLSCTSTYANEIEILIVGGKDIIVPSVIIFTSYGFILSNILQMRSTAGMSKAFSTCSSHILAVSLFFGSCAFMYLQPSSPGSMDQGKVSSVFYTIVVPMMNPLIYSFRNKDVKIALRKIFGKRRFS
In short: as §1

[8] = tested on: T8, O10A2 H43R H207R K258T
T8 sequence (whole entry): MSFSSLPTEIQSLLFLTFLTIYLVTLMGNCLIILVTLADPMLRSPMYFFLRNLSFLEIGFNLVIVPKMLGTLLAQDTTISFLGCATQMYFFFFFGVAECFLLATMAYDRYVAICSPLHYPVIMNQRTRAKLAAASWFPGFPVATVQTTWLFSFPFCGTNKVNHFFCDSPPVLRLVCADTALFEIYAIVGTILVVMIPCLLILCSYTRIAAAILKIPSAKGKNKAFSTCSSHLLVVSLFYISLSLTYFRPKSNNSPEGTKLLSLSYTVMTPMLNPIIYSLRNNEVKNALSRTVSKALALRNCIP
In short: as §1

[9] = tested on: T9, O10A3 C8G
T9 sequence (whole entry): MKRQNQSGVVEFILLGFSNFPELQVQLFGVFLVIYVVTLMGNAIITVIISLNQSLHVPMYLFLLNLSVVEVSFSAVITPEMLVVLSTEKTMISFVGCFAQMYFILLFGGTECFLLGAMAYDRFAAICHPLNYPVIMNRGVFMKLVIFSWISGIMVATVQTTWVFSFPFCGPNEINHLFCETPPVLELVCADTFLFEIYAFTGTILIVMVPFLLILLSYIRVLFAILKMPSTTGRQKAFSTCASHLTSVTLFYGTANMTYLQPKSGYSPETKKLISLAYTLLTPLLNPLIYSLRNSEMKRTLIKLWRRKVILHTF
In short: as §1

[10] = tested on: T10, O10A6
T10 sequence (whole entry): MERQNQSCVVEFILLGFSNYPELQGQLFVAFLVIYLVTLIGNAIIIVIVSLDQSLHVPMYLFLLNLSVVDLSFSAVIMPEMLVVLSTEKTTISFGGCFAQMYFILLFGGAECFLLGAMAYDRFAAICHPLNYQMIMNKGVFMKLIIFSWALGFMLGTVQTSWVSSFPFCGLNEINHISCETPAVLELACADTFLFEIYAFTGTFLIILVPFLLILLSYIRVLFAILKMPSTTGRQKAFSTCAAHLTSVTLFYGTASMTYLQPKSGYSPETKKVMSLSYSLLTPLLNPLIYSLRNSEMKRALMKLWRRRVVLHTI
In short: as §1

[11] = tested on: T11, O10AD G65C
T11 sequence (whole entry): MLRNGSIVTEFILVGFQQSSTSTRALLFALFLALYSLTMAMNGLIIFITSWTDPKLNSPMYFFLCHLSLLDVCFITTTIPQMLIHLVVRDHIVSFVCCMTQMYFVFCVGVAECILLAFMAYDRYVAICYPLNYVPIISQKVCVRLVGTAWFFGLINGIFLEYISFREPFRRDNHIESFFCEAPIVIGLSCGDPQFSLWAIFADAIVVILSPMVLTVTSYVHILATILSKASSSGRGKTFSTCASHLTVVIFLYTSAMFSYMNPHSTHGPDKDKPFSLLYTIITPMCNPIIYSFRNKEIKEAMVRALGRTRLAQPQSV
In short: as §1

[12] = tested on: T12, O10D3 V134A R197K
T12 sequence (whole entry): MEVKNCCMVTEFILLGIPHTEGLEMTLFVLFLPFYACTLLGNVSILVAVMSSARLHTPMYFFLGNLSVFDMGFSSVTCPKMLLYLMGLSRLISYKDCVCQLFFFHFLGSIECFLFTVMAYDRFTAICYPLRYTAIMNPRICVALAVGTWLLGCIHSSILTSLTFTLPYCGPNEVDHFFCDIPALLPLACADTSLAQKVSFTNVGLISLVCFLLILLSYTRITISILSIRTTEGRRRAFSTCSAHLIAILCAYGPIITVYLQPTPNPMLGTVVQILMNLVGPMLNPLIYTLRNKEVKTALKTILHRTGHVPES
In short: as §1

[13] = tested on: T13, O10G4 L24P V195E
T13 sequence (whole entry): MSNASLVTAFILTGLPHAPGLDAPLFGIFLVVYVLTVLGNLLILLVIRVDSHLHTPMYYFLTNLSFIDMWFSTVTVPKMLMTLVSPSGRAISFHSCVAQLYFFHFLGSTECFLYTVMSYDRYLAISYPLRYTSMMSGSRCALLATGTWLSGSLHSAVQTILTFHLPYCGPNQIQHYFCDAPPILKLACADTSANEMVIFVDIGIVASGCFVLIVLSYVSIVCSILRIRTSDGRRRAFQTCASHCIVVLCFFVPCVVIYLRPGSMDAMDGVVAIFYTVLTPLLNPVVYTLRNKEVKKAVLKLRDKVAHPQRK
In short: as §1

[14] = tested on: T14, O10G7 A18V P19Q G20A
T14 sequence (whole entry): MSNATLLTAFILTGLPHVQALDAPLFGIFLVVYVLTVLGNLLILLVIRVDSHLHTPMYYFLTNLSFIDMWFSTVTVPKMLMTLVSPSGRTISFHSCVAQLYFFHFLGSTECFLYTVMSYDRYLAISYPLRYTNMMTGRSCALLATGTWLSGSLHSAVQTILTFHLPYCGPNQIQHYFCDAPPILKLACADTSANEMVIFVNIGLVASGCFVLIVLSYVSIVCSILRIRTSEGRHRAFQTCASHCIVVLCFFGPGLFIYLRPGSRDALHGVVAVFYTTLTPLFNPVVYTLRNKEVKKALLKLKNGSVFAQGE
In short: as §1

[15] = tested on: T15, O10G7 I28V
T15 sequence (whole entry): T14 sequence (whole entry) with V18A, Q19P, A20G, I28V
In short: as §1

[16] = tested on: T16, A0A1L1SVG7
T16 sequence (whole entry): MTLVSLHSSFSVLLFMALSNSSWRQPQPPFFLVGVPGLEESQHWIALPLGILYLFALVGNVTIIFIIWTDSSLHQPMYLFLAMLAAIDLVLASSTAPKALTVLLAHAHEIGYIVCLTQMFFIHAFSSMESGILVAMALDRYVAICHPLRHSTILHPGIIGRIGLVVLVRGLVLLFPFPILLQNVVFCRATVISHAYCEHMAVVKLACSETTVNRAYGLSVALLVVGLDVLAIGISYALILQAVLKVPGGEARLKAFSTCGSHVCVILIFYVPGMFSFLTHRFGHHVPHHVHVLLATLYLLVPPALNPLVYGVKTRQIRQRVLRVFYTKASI
In short: as §1

[17] = tested on: A0A2J8KNW9
In short: as §1

[18] = tested on: A0A2R8ZMP6
In short: as §1

Measured: odorant receptor agonist call

CCc1nccnc1OC
inactive: [1] | [5]
active: [2] | [3] | [4] | [6]

COc1nccnc1C(C)C
inactive: [7] | [1] | [5]
active: [2] | [3] | [4] | [6]

Cc1nccnc1C
active: [2] | [3] | [4] | [6]
inactive: [1] | [5]

CCCC(S)CCOC(C)=O (configuration not stated)
inactive: [8] | [9] | [10] | [11] | [12] | [13] | [14] | [15]

Cc1cncc(C)n1
active: [2] | [3] | [4] | [5] | [6]
inactive: [1]

Cc1cnc(C)c(C)n1
active: [2] | [3] | [4] | [5] | [6]
not listed: [7] | [16] | [17] | [18]
inactive: all other assays above

CCc1nccnc1C
active: [2] | [3] | [4] | [6]
inactive: [1] | [5]

O=c1ccc2ccccc2o1
inactive: [1] | [16]

Cc1cnc(C)cn1
active: [2] | [3] | [4] | [6]
inactive: [1] | [5]

CCC(S)C(C)CO (configuration not stated)
inactive: [17] | [18]

CCCC(C)=O
inactive: [1] | [16]

CC1=C(O)C(=O)OC1C (configuration not stated)
inactive: [8] | [9] | [10] | [11] | [12] | [13] | [14] | [15]

O=C(c1ccccc1)c1ccccc1
inactive: [7] | [1] | [16]

CC(=O)c1cnccn1
inactive: [1] | [5]
active: [2] | [3] | [4] | [6]

From the M2OR odorant receptor database
